From ChEMBL document CHEMBL4480406, “Discovery of an SSTR2-Targeting Maytansinoid Conjugate (PEN-221) with Potent Activity in Vitro and in Vivo” (J Med Chem, 2019)
Where a SMILES comes first, the peptide text is derived from it. [ ]: non-standard residue; d: D form. The star is where a group is joined. Dolaproine = CO[C@@H]([C@@H]1CCCN1)[C@@H](C)C(=O)O; Dil = CC[C@H](C)[C@H](NC)[C@@H](CC(=O)O)OC; X1 = C[C@@H](N*)[C@@H](O)c1ccccc1; NMeV = CN[C@H](C(=O)O)C(C)C

Tests used:
NCI-H524 [1] = assay: Cytotoxicity in human NCI-H524 cells pre-incubated for 2 hrs followed by compound wash out and subsequently incubated for 70 hrs by Cell Titer Glo assay; assay type: functional, cell-based
In short: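 Cells were then spun, washed with fresh medium, resuspended and grown a further 70 h. Proliferation was read by CellTiter-Glo luminescence, and % inhibition calculated relative to vehicle. IC50 came from a four-parameter nonlinear fit.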

[2] = target: Somatostatin receptor type 2 (Homo sapiens, UniProt P30874); assay: Displacement of [125I]somatostatin from human SSTR2 expressed in CHO-K1 cell membranes after 240 mins
In short: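 Membranes from CHO-K1 cells stably expressing human SSTR2, prepared in modified HEPES pH 7.4. Nonspecific binding was defined with 1 µM somatostatin. Bound ligand was measured by filtration, 3 washes and counting. Six test concentrations were run, top 10 nM, in five-fold dilutions.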

NCI-H524 [3] = assay: Cytotoxicity in human NCI-H524 cells pre-incubated for 2 hrs in presence of 100 uM octreotide followed by compound wash out and subsequently incubated for 70 hrs by Cell Titer Glo assay; assay type: functional, cell-based
In short: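 Octreotide receptor-blockade variant: NCI-H524 cells (5,000/well) were pretreated with octreotide acetate for 30 min, then given compound for 2 h in a ten-point three-fold series.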

[4] = Drug uptake in tumor of CrTac:NCr-Foxn1nu mouse xenografted with human NCI-H69 cells assessed as DM1 level at 1 mg/kg, iv measured after 24 hrs by LC-MS/MS analysis relative to DM1 alone; assay type: ADME, organism-based, Neoplasm; details: in vivo
In short: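 NCI-H69 subcutaneous tumors of 250-600 mm3 in nude mice, groups of 3, dosed i.v. Free DM1 was given in 10% propylene glycol/WFI, conjugates in 10% propylene glycol/5 mM citrate pH 4. Tumors were excised at 24 h and homogenized 1:4 (w/v) in 0.1 M ammonium bicarbonate pH 8.0. Homogenate was reduced with TCEP in acetonitrile (15 min, 37 °C), capped with 0.2 M NEM (15 min, 37 °C), and DM1-NEM quantified by LC-MS/MS against standards in blank tumor homogenate. Values were normalized to DM1 dose.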

Somatostatin receptor type 2, sequence (P30874 whole entry): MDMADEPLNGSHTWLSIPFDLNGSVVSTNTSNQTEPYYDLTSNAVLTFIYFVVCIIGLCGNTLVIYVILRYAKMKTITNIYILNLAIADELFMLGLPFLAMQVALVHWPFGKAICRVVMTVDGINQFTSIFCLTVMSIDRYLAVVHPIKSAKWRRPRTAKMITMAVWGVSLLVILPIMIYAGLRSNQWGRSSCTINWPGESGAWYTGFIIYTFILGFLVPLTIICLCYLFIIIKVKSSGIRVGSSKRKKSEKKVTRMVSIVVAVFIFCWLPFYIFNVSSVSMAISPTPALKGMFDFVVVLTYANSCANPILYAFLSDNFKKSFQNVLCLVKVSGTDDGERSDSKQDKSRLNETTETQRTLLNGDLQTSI

| SMILES | IC50 (NCI-H524 [1]) [nM] | Ki [2] [nM] | IC50 (NCI-H524 [3]) [nM] | Drug uptake [4] |
| --- | --- | --- | --- | --- |
| CO[C@H]1C(=O)[C@]2(C)[C@@H](OC)C[C@H]3OC[C@@]3(OC(C)=O)[C@H]2[C@H](OC(=O)c2ccccc2)[C@]2(O)C[C@H](OC(=O)[C@H](O)[C@@H](NC(=O)OC(C)(C)C)c3ccccc3)C(C)=C1C2(C)C [CABAZITAXEL] | 0.26 |  |  |  |
| COc1cc2cc(c1Cl)N(C)C(=O)C[C@H](OC(=O)[C@H](C)N(C)C(=O)CCSC1CC(=O)N(CCCNC(=O)CNC(=O)[C@H](CC(C)C)NC(=O)[C@H](Cc3ccccc3)NC(=O)CNC(=O)CCCCCN3C(=O)CC(SCCCN[C@H](Cc4ccccc4)C(=O)N[C@H]4CSSC[C@@H](C(=O)N[C@H](CO)[C@@H](C)O)NC(=O)[C@H]([C@@H](C)O)NC(=O)[C@H](CCCCN)NC(=O)[C@@H](Cc5c[nH]c6ccccc56)NC(=O)[C@H](Cc5ccccc5)NC4=O)C3=O)C1=O)[C@@]1(C)O[C@H]1[C@H](C)[C@@H]1C[C@@](O)(NC(=O)O1)[C@H](OC)/C=C/C=C(\C)C2 (some centres not stated) | 75 | 0.14 | 202 |  |
| CC[C@H](C)[C@@H]([C@@H](CC(=O)N1CCC[C@H]1[C@H](OC)[C@@H](C)C(=O)N[C@H](C)[C@@H](O)c1ccccc1)OC)N(C)C(=O)[C@@H](NC(=O)[C@H](C(C)C)N(C)C(=O)OCCSSC[C@H](NC(=O)[C@@H]1CSSC[C@H](NC(=O)[C@H](N)Cc2ccccc2)C(=O)N[C@@H](Cc2ccc(O)cc2)C(=O)N[C@H](Cc2c[nH]c3ccccc23)C(=O)N[C@@H](CCCCN)C(=O)N[C@@H]([C@@H](C)O)C(=O)N1)C(N)=O)C(C)C | 1260 | 0.18 | 1430 |  |
| COc1cc2cc(c1Cl)N(C)C(=O)C[C@H](OC(=O)[C@H](C)N(C)C(=O)CCS)[C@@]1(C)O[C@H]1[C@H](C)[C@@H]1C[C@@](O)(NC(=O)O1)[C@H](OC)/C=C/C=C(\C)C2 | 11 |  |  |  |
| COc1cc2cc(c1Cl)N(C)C(=O)C[C@H](OC(=O)[C@H](C)N(C)C(=O)CCSC1CC(=O)N(CC(=O)NC[C@H](NC(=O)[C@@H]3CSSC[C@H](NC(=O)[C@H](N)Cc4ccccc4)C(=O)N[C@@H](Cc4ccc(O)cc4)C(=O)N[C@H](Cc4c[nH]c5ccccc45)C(=O)N[C@@H](CCCCN)C(=O)N[C@@H]([C@@H](C)O)C(=O)N3)C(N)=O)C1=O)[C@@]1(C)O[C@H]1[C@H](C)[C@@H]1C[C@@](O)(NC(=O)O1)[C@H](OC)/C=C/C=C(\C)C2 (some centres not stated) | 91 | 0.14 | 2520 |  |
| CC[C@H](C)[C@@H]([C@@H](CC(=O)N1CCC[C@H]1[C@H](OC)[C@@H](C)C(=O)N[C@H](C)[C@@H](O)c1ccccc1)OC)N(C)C(=O)[C@@H](NC(=O)[C@H](C(C)C)N(C)C(=O)OCCSSCCCN[C@H](Cc1ccccc1)C(=O)N[C@H]1CSSC[C@@H](C(=O)N[C@H](CO)[C@@H](C)O)NC(=O)[C@H]([C@@H](C)O)NC(=O)[C@H](CCCCN)NC(=O)[C@@H](Cc2c[nH]c3ccccc23)NC(=O)[C@H](Cc2ccccc2)NC1=O)C(C)C | 1470 | 0.26 | 560 |  |
| COc1cc2cc(c1Cl)N(C)C(=O)C[C@H](OC(=O)[C@H](C)N(C)C(=O)CCC(C)(C)SSC[C@H](NC(=O)[C@@H]1CSSC[C@H](NC(=O)[C@H](N)Cc3ccccc3)C(=O)N[C@@H](Cc3ccc(O)cc3)C(=O)N[C@H](Cc3c[nH]c4ccccc34)C(=O)N[C@@H](CCCCN)C(=O)N[C@@H]([C@@H](C)O)C(=O)N1)C(N)=O)[C@@]1(C)O[C@H]1[C@H](C)[C@@H]1C[C@@](O)(NC(=O)O1)[C@H](OC)/C=C/C=C(\C)C2 | 27 | 0.075 | 581 |  |
| COc1cc2cc(c1Cl)N(C)C(=O)C[C@H](OC(=O)[C@H](C)N(C)C(=O)CCSSCCOc1ccc(C[C@@H](N)C(=O)N[C@H]3CSSC[C@@H](C(=O)N[C@H](C(=O)O)[C@@H](C)O)NC(=O)[C@H]([C@@H](C)O)NC(=O)[C@H](CCCCN)NC(=O)[C@@H](Cc4c[nH]c5ccccc45)NC(=O)[C@H](Cc4ccc(O)cc4)NC3=O)cc1)[C@@]1(C)O[C@H]1[C@H](C)[C@@H]1C[C@@](O)(NC(=O)O1)[C@H](OC)/C=C/C=C(\C)C2 | 15 | 0.015 | 198 | Active |
| CO[C@H]1C(=O)[C@]2(C)[C@@H](OC)C[C@H]3OC[C@@]3(OC(C)=O)[C@H]2[C@H](OC(=O)c2ccccc2)[C@]2(O)C[C@H](OC(=O)[C@H](OC(=O)OCCSSCCCN[C@H](Cc3ccccc3)C(=O)N[C@H]3CSSC[C@@H](C(=O)N[C@H](CO)[C@@H](C)O)NC(=O)[C@H]([C@@H](C)O)NC(=O)[C@H](CCCCN)NC(=O)[C@@H](Cc4c[nH]c5ccccc45)NC(=O)[C@H](Cc4ccccc4)NC3=O)[C@@H](NC(=O)OC(C)(C)C)c3ccccc3)C(C)=C1C2(C)C | 150 | 0.77 | 157 |  |
| COc1cc2cc(c1Cl)N(C)C(=O)C[C@H](OC(=O)[C@H](C)N(C)C(=O)CCSSCCNC(=O)[C@@H](NC(=O)[C@@H]1CSSC[C@H](NC(=O)[C@H](N)Cc3ccccc3)C(=O)N[C@@H](Cc3ccc(O)cc3)C(=O)N[C@H](Cc3c[nH]c4ccccc34)C(=O)N[C@@H](CCCCN)C(=O)N[C@@H]([C@@H](C)O)C(=O)N1)[C@@H](C)O)[C@@]1(C)O[C@H]1[C@H](C)[C@@H]1C[C@@](O)(NC(=O)O1)[C@H](OC)/C=C/C=C(\C)C2 | 44 |  | 528 | Active |
| COc1cc2cc(c1Cl)N(C)C(=O)C[C@H](OC(=O)[C@H](C)N(C)C(=O)CCSSCCCN[C@H](Cc1ccccc1)C(=O)N[C@H]1CSSC[C@@H](C(=O)N[C@@H](Cc3c[nH]c4ccccc34)C(N)=O)NC(=O)[C@H](C(C)C)NC(=O)[C@H](CCCCN)NC(=O)[C@@H](Cc3c[nH]c4ccccc34)NC(=O)[C@H](Cc3ccc(O)cc3)NC1=O)[C@@]1(C)O[C@H]1[C@H](C)[C@@H]1C[C@@](O)(NC(=O)O1)[C@H](OC)/C=C/C=C(\C)C2 | 22 | 0.19 | 115 | Active |
| COc1cc2cc(c1Cl)N(C)C(=O)C[C@H](OC(=O)[C@H](C)N(C)C(=O)CCSSCCCN[C@H](Cc1ccccc1)C(=O)N[C@H]1CSSC[C@@H](C(=O)N[C@H](C(=O)O)[C@@H](C)O)NC(=O)[C@H]([C@@H](C)O)NC(=O)[C@H](CCCCN)NC(=O)[C@@H](Cc3c[nH]c4ccccc34)NC(=O)[C@H](Cc3ccc(O)cc3)NC1=O)[C@@]1(C)O[C@H]1[C@H](C)[C@@H]1C[C@@](O)(NC(=O)O1)[C@H](OC)/C=C/C=C(\C)C2 | 19 |  | 757 | Active |
| COc1cc2cc(c1Cl)N(C)C(=O)C[C@H](OC(=O)[C@H](C)N(C)C(=O)CCSSCCC(=O)NCCCC[C@H]1C(=O)N[C@@H](Cc3ccc(O)cc3)C(=O)N[C@H](Cc3c[nH]c4ccccc34)C(=O)N[C@@H](CCCCN)C(=O)N[C@@H]([C@@H](C)O)C(=O)N[C@@H](Cc3ccccc3)C(=O)N1C)[C@@]1(C)O[C@H]1[C@H](C)[C@@H]1C[C@@](O)(NC(=O)O1)[C@H](OC)/C=C/C=C(\C)C2 | 60 | 0.1 | 865 |  |
| COc1cc2cc(c1Cl)N(C)C(=O)C[C@H](OC(=O)[C@H](C)N(C)C(=O)CCSSC[C@@H](CO)NC(=O)[C@@H]1CSSC[C@H](NC(=O)[C@H](N)Cc3ccccc3)C(=O)N[C@@H](Cc3ccc(O)cc3)C(=O)N[C@H](Cc3c[nH]c4ccccc34)C(=O)N[C@@H](CCCCN)C(=O)N[C@@H]([C@@H](C)O)C(=O)N1)[C@@]1(C)O[C@H]1[C@H](C)[C@@H]1C[C@@](O)(NC(=O)O1)[C@H](OC)/C=C/C=C(\C)C2 | 42 | 0.018 | 1390 |  |
| COc1cc2cc(c1Cl)N(C)C(=O)C[C@H](OC(=O)[C@H](C)N(C)C(=O)CCSSCCNC(=O)[C@@H]1CSSC[C@H](NC(=O)[C@H](N)Cc3ccccc3)C(=O)N[C@@H](Cc3ccc(O)cc3)C(=O)N[C@H](Cc3c[nH]c4ccccc34)C(=O)N[C@@H](CCCCN)C(=O)N[C@@H]([C@@H](C)O)C(=O)N1)[C@@]1(C)O[C@H]1[C@H](C)[C@@H]1C[C@@](O)(NC(=O)O1)[C@H](OC)/C=C/C=C(\C)C2 | 10 | 0.061 | 692 |  |
| CC[C@H](C)[C@@H]([C@@H](CC(=O)N1CCC[C@H]1[C@H](OC)[C@@H](C)C(=O)N[C@H](C)[C@@H](O)c1ccccc1)OC)N(C)C(=O)[C@@H](NC(=O)[C@@H](NC)C(C)C)C(C)C (H-[NMeV]V[Dil][Dolaproine]-X1) | 3.7 |  |  |  |
| COc1cc2cc(c1Cl)N(C)C(=O)C[C@H](OC(=O)[C@H](C)N(C)C(=O)CCSSC[C@H](NC(=O)[C@@H]1CSSC[C@H](NC(=O)[C@H](N)Cc3ccccc3)C(=O)N[C@@H](Cc3ccc(O)cc3)C(=O)N[C@H](Cc3c[nH]c4ccccc34)C(=O)N[C@@H](CCCCN)C(=O)N[C@@H]([C@@H](C)O)C(=O)N1)C(=O)O)[C@@]1(C)O[C@H]1[C@H](C)[C@@H]1C[C@@](O)(NC(=O)O1)[C@H](OC)/C=C/C=C(\C)C2 | 183 | 0.013 | 1600 |  |
